Measured values as given in ChEMBL document CHEMBL1133761, “Structure-activity relationships of (E)-5-(2-bromovinyl)uracil and related pyrimidine nucleosides as antiviral agents for herpes viruses” (J Med Chem, 2000).

Assays:
CCRF-CEM [1] = assay: Dose that inhibited 50% cell growth of human T-lymphoid CEM cells compared with untreated control; assay type: functional
Procedure, shortened: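 CEM cells in log-phase growth were exposed to serial drug dilutions and kept for three generations, then counted by Coulter counter. ID50 is the dose giving 50% growth inhibition versus untreated control.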

CCRF-CEM [2] = assay: The mitochondrial toxicity was measured on human T-lymphoid CEM cells.; assay type: functional
Procedure, shortened: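 Human T-lymphoid CEM cells were incubated with drug at various concentrations, with medium and drug renewed on days 4 and 6, and harvested on day 8. DNA was extracted in TE (25 mM Tris pH 8.0, 1 mM EDTA), treated with RNase A and proteinase K, slot-blotted and probed with an mtDNA-specific probe.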

Human gammaherpesvirus 4 = assay: Effective concentration to show 50% of activity was measured on Epstein Barr virus(EBV) cell culture; assay type: functional, organism-based
Procedure, shortened: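 EBV-producing H-1 cells were kept in RPMI 1640 with 10% FBS. Inhibition of viral growth was read as reduced viral DNA synthesis and expressed as EC50.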

[3] = Effective concentration to show 50% of activity was measured on herpes simplex virus-2 333 strain cell culture.; assay type: functional, Human alphaherpesvirus 2
Procedure, shortened: (§1)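 Plaque reduction assay in Vero cells kept in RPMI 1640 with 10% FBS. HSV-1 was KOS strain and HSV-2 was strain 333. EC50 is based on the reduction in plaques.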

Human alphaherpesvirus 3 [4] = assay: Effective concentration to show 50% of activity was measured on varicella zoster virus(VZV) cell culture; assay type: functional, organism-based
[5] = Effective concentration to show 50% of activity was measured on herpes simplex virus-1 KOS strain cell culture.; assay type: functional, Human alphaherpesvirus 1; procedure, shortened: as §1
Human alphaherpesvirus 3 [6] = assay: The effective concentration to show 50% of activity was measured on varicella zoster virus(VZV) cell culture; assay type: functional, organism-based
Procedure, shortened: (§2)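 VZV Ellen strain was used. Antiviral effect was scored as inhibition of viral DNA synthesis and expressed as EC50.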

Human alphaherpesvirus 3 [7] = assay: The effective concentration to show 50% of activity was measured on varicella zoster virus(Ellen) cell culture; assay type: functional, organism-based; procedure, shortened: as §2
[8] = The effective concentration to show 50% of activity was measured on herpes simplex virus-1 with strain KOS cell culture.; assay type: functional, cell-based, Human alphaherpesvirus 1; procedure, shortened: as §1

SMILES	ID50 (CCRF-CEM [1])	ID50 (CCRF-CEM [2])	EC50 (Human gammaherpesvirus 4; human gammaherpesvirus 4)	EC50 [3]	EC50 (Human alphaherpesvirus 3 [4]; Human alphaherpesvirus 3)	EC50 [5]	EC50 (Human alphaherpesvirus 3 [4])	EC50 (Human alphaherpesvirus 3 [6])	EC50 (Human alphaherpesvirus 3 [7])	EC50 (Human gammaherpesvirus 4)	EC50 [8]
O=c1[nH]c(=O)n([C@H]2CO[C@H](CO)O2)cc1/C=C/I	> 100 µM	> 25 µM	> 50 µM	> 50 µM	> 30 µM	> 50 µM					
O=c1[nH]c(=O)n([C@@H]2CO[C@H](CO)O2)cc1/C=C/I	> 100 µM	> 200 µM	3.91 µM	> 50 µM	0.035 µM	33 µM					
O=c1[nH]c(=O)n(C2CO[C@@H](CO)O2)cc1/C=C/Br (stereo partly drawn)	> 100 µM		> 50 µM	> 50 µM	26 µM	> 50 µM					
O=c1[nH]c(=O)n([C@H]2O[C@@H](CO)[C@H](O)[C@H]2O)cc1/C=C/Br (stereo in doubt; 4)	> 100 µM		> 50 µM	> 50 µM		> 50 µM	> 50 µM				
O=c1[nH]c(=O)n([C@@H]2CO[C@H](CO)O2)cc1I	> 100 µM	> 200 µM	0.033 µM					17 µM			
O=c1[nH]c(=O)n([C@@H]2CO[C@H](CO)O2)cc1/C=C/Br	> 100 µM	> 200 µM	0.59 µM	> 50 µM	0.07 µM	36 µM					
O=c1[nH]c(=O)n([C@H]2C[C@H](O)[C@@H](CO)O2)cc1/C=C/Br [BRIVUDINE]	> 100 µM	> 100 µM	> 50 µM	> 50 µM	0.05 µM	> 50 µM			> 50 µM		
O=c1[nH]c(=O)n([C@H]2CO[C@H](CO)O2)cc1/C=C/Br	> 100 µM	> 25 µM	> 50 µM	> 50 µM	> 30 µM	> 50 µM					
O=c1[nH]c(=O)n(C2CS[C@@H](CO)O2)cc1/C=C/Br (stereo partly drawn)	> 100 µM			> 50 µM		> 50 µM					
O=c1[nH]c(=O)n([C@H]2O[C@@H](CO)[C@H](O)[C@H]2F)cc1/C=C/Br	> 100 µM			> 50 µM	> 50 µM	> 50 µM					
Nc1nc2c(ncn2COCCO)c(=O)[nH]1 [ACYCLOVIR]	> 100 µM	> 200 µM	19.7 µM			13.6 µM					
O=c1[nH]c(=O)n([C@H]2CO[C@H](CO)O2)cc1/C=C/Cl	> 100 µM	> 25 µM	> 50 µM	> 50 µM	> 30 µM	> 50 µM					
O=c1[nH]c(=O)n([C@@H]2CO[C@H](CO)O2)cc1/C=C/Cl	> 100 µM	> 200 µM	0.49 µM	> 50 µM	0.15 µM	18 µM					
O=c1[nH]c(=O)n([C@H]2O[C@@H](CO)[C@H](O)[C@H]2O)cc1/C=C/Br (stereo in doubt)		> 200 µM					0.001 µM			47 µM	
O=c1[nH]c(=O)n([C@@H]2CO[C@@H](CO)O2)cc1/C=C/Br	> 100 µM		> 50 µM	> 50 µM	> 30 µM	> 50 µM					
O=c1[nH]c(=O)n([C@@H]2CO[C@H](CO)O2)cc1Br	> 100 µM	> 200 µM	0.19 µM		> 30 µM						
O=c1[nH]c(=O)n([C@H]2O[C@@H](CO)[C@H](O)[C@@H]2F)cc1/C=C/Br	> 100 µM			> 50 µM	> 50 µM	> 50 µM					
Nc1nc(O)c2ncn(CCC(CO)CO)c2n1 [PENCICLOVIR]	> 100 µM	> 200 µM						0.14 µM			18 µM
